Assays:
[1] = target: D(3) dopamine receptor (Rattus norvegicus) (UniProt P19020); test: Displacement of [3H]-spiperone from rat D3 receptor after 60 mins
D(2) dopamine receptor [2] = target: T1, D(2) dopamine receptor (Homo sapiens, UniProt P14416); test: Displacement of [3H]spiperone from human D2L receptor after 60 mins
Procedure, shortened: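 Cloned human D2L receptor membranes from transfected cells were incubated 60 min at 27 °C with [3H]-spiperone (0.2 nM). Buffer was 50 mM Tris-HCl pH 7.4 with 10 mM MgCl2 and 1 mM EDTA, and haloperidol (10 µM) defined non-specific binding. Bound radioactivity was collected on 0.3% PEI-soaked GF/C filters and measured by scintillation counting.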

D(3) dopamine receptor = D(3) dopamine receptor (Rattus norvegicus, UniProt P19020); test: Displacement of [3H]spiperone from rat dopamine D3 receptor after 60 mins
[3] = target: 5-hydroxytryptamine receptor 1A (Homo sapiens) (UniProt P08908); test: Displacement of [3H]8-OH-DPAT from human 5-HT1A receptor after 60 mins
D(2) dopamine receptor [4] = target: T1, D(2) dopamine receptor; test: Displacement of [3H]spiperone from human D2L receptor at 1 uM after 60 mins
[5] = target: D(4) dopamine receptor (Homo sapiens) (UniProt P21917); test: Displacement of [3H]-YM-09151-2 from human D4.2 receptor after 60 mins
Sequence of D(4) dopamine receptor (Homo sapiens) (P21917 whole entry, looked up): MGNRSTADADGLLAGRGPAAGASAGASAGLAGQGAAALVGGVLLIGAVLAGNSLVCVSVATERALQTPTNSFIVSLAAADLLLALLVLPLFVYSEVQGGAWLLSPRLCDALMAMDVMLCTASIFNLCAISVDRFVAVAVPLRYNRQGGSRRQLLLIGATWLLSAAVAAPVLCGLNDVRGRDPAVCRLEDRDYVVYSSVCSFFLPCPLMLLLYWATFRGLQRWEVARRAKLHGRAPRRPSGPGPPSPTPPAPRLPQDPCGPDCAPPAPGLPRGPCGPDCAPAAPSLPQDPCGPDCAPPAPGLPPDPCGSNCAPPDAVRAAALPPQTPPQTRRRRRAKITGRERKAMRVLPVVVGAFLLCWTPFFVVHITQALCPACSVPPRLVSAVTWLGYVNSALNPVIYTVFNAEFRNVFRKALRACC

T1 sequence (P14416 whole entry): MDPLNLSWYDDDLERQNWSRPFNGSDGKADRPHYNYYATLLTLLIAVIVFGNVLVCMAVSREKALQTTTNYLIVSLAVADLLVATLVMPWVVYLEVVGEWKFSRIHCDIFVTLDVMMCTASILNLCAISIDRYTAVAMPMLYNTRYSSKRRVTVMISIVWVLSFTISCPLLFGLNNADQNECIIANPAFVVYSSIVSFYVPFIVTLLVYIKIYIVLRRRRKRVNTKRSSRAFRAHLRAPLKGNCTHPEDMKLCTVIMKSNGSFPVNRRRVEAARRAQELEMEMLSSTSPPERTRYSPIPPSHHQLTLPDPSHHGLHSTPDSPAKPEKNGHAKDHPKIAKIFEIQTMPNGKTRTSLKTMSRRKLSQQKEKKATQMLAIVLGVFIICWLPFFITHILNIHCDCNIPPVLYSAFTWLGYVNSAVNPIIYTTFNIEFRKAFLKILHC
Sequence of D(3) dopamine receptor (P19020 whole entry): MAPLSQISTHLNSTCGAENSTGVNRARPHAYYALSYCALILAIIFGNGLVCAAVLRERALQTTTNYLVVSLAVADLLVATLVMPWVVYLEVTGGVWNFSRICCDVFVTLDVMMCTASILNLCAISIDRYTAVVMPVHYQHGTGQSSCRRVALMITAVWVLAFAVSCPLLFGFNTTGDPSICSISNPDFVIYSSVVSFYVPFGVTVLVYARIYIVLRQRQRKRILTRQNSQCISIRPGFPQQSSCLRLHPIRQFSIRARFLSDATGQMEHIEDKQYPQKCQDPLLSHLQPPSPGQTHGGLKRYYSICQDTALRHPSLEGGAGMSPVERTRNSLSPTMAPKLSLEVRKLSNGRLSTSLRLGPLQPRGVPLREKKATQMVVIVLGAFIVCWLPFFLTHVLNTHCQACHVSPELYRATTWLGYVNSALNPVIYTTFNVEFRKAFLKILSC
Sequence of 5-hydroxytryptamine receptor 1A (Homo sapiens) (P08908 whole entry, looked up): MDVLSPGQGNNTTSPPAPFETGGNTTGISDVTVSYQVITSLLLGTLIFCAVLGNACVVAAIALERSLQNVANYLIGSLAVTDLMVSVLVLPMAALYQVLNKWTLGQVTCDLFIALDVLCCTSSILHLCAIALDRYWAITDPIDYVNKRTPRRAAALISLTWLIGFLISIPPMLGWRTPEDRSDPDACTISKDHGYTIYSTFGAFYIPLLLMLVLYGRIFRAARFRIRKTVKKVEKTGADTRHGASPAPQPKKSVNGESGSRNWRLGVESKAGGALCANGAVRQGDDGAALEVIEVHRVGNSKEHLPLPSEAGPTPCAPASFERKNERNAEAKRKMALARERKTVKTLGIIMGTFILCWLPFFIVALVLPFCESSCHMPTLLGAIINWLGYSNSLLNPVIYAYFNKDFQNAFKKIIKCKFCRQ

Row | Structure (SMILES) | Ki [1] [nM] | Ki (D(2) dopamine receptor [2]) [nM] | Ki (D(3) dopamine receptor) [nM] | Ki [3] [nM] | inhibition (D(2) dopamine receptor [4]) [%] | Ki [5] [nM]
1 | COc1ccccc1N1CCN(CCCCCCNC(=O)c2ccc3ccccc3c2)CC1 | 0.56 | 121 | 96 | – | – | –
2 | COc1ccccc1N1CCN(CCNS(=O)(=O)c2ccc3ccccc3c2)CC1 | 56 | – | 348 | 5.19 | 44 | 24.4
3 | COc1ccccc1N1CCN(CCCCCCNS(=O)(=O)c2ccc3ccccc3c2)CC1 | 1.97 | 99 | ≤ 45 | 2.87 | – | 9.62
4 | COc1ccccc1N1CCN(CCCCCNC(=O)c2ccc3ccccc3c2)CC1 | 13 | 254 | 9.36 | 11.1 | – | 54
5 | COc1ccccc1N1CCN(CCCNS(=O)(=O)c2ccc3ccccc3c2)CC1 | 58.5 | 132 | 101 | 4.64 | – | 112
6 | COc1ccccc1N1CCN(CCCCNS(=O)(=O)c2ccc3ccccc3c2)CC1 | 27.5 | 46.5 | 79 | 4.1 | – | 62
7 | COc1ccccc1N1CCN(CCCCCNS(=O)(=O)c2ccc3ccccc3c2)CC1 | 12.5 | 438 | 84 | – | – | –
8 | COc1ccccc1N1CCN(CCCNC(=O)c2ccc3ccccc3c2)CC1 | 175 | – | 71 | 4.59 | 46 | 17.8
9 | COc1ccccc1N1CCN(CCNC(=O)c2ccc3ccccc3c2)CC1 | 66 | 890 | 113 | – | – | –
10 | COc1ccccc1N1CCN(CCCCNC(=O)c2ccc3ccccc3c2)CC1 | – | – | – | – | 30 | –

Reference: ChEMBL document CHEMBL1221249, “Synthesis and in vitro binding studies of piperazine-alkyl-naphthamides: impact of homology and sulphonamide/carboxamide bioisosteric replacement on the affinity for 5-HT1A, alpha2A, D4.2, D3 and D2L receptors” (Bioorg Med Chem Lett, 2010)
